STAT3 act-1 = activators of IL-6 induced STAT3 signaling. activation (% of control), % at 5.6 µM. hit rate 0.91% among 190,000. U3A cells, IL-6 STAT3-luciferase reporter, luminescence; 100% = signal with IL-6 EC80 alone. AID 871;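 active = activation above the screen-wide mean of compound activation plus 3 SD, cut at about 130% in these data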;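 note: 0% = background luminescence of wells with medium and substrate only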
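System – human U3A cells carrying STAT3-luciferase construct · Probe or stimulus – Interleukin-6, 33 ng/mL · Schedule – compound 1 h, then IL-6 6 h at 37 °C · Signal – luminescence from STAT3-driven luciferase reporter · Evaluation – percent of IL-6-only median luminescence · Benchmarks – IL-6-only high control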
NF-kB neuron act = compounds increasing NF-kB expression in human neuronal cells; NF-kB reporter expression; active compounds read high; fold change at 12.5 µM; hit rate 1.6% among 190,000; AID 1239; in the data active = fold change above about 3.3
Pf gamet viab = P. falciparum stage V gametocyte viability inhibition; P. falciparum stage V gametocytes, ATP luminescence, 24 h; inhibition, % at 10.9 µM; hit rate 0.065% among 150,000; AID 743093;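 active = inhibition above the mean plus 3 SD of compounds within the control limits, set per campaign, cut at about 38% in these data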;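 note: 0% = DMSO wells and 100% = medium only without gametocytes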
STAT1 inh = reduces IFN-gamma driven STAT1 reporter signal | NIH 3T3 STAT1-luciferase reporter, luminescence | inhibition, % at 5.5 µM | hit rate 0.35% among 200,000;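 active = inhibition above a set limit, the mean inhibition across all tested compounds plus 3 SD, cut at about 34% in these data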;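 note: 0% = IFN-gamma with DMSO and 100% = IFN-gamma with 300 µM nifuroxazide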
STAT1 act-1 = increases IFN-gamma driven STAT1 reporter signal; NIH 3T3 STAT1-luciferase reporter, luminescence; 100% = IFN-gamma alone, no compound; activation (% of control), % at 5.5 µM; hit rate 2.6% among 200,000;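 active = activation above the screen-wide mean activation plus 3 SD, cut at about 130% in these data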;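 note: raw ratio to IFN-gamma control signal so 100% means no change and 0% no light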
APP 5'UTR act = activates APP 5'UTR luciferase reporter. SH-SY5Y APP 5'UTR luciferase reporter, luminescence; zero percent = DMSO vehicle wells. activation, % at 2 µM. hit rate 1% among 190,000. AID 1276;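 active = activation above a set limit, based on mean plus 3 SD of controls, cut at about 140% in these data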
STAT3 act-2 = STAT3 activation, confirmation assay; shares compounds with STAT3 act-1; U3A STAT3-luciferase reporter, IL-6 potentiation, luminescence; U3A cells lack STAT1; 100 means same as IL-6 alone; potentiation (% of control), % at 5.7 µM; hit rate 64% among 1,200; AID 1267;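 active = percent activation of the STAT3 luciferase reporter above a set limit taken from the earlier primary screen, cut at about 130% in these data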;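 note: 0% = background signal of medium plus substrate and 100% = median of IL-6 with DMSO wells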
NFkB act 2 = NF-kappaB activation in STAT3 activator counter-screen; human cells, NF-kappaB reporter activation; activation (% of control), % at 5.7 µM; AID 1309; hit rate 11% among 1,200; shares compounds with STAT3 act-1; in the data active = activation above about 120%;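 note: reporter induced by TNF-alpha stimulation; 100% = median of stimulated DMSO wells and 0% = no signal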
STAT1 act-2 = activates STAT1, counter-screen to STAT3 activators. activation (% of control), % at 5.7 µM. hit rate 13% among 1,200. shares compounds with STAT3 act-1. NIH 3T3 STAT1-luciferase reporter, IFN-gamma, luminescence;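 active = activation above the solvent-only control well mean plus 3 SD, set per screening run, cut at about 120% in these data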;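 note: 100% = IFN-gamma with DMSO median signal so 100% means no change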
Active calls of the source: *; . = not tested or not shown. This is a sample that favours compounds with a hit; in the whole collection about 3.9% have one here.

SMILES	STAT3 act-1	NF-kB neuron act	Pf gamet viab	STAT1 inh	STAT1 act-1	APP 5'UTR act	STAT3 act-2	NFkB act 2	STAT1 act-2
COc1ccc(CC(=O)Nc2nnc(C(C)C)s2)cc1	100	1.4	4	-4	102	16	.	.	.
COc1ccccc1NC(=O)COC(=O)/C=C/c1ccccc1[N+](=O)[O-]	98	1.2	.	18	84	-8	.	.	.
Cc1ccc(NC(=S)NNC(=O)c2nnn(-c3ccccc3)c2C)cc1	104	1.1	5	-7	106	-3	.	.	.
COc1ccc(/C=C/c2cc(C(=O)O)c3ccccc3n2)cc1	.	.	-22	.	.	.	.	.	.
CC(=O)c1cc(C(=O)N2CCc3c([nH]c4ccccc34)C2CC(C)C)[nH]n1 (stereo not given)	145*	0.98	.	1	97	13	143*	94	93
O=C(c1cc2c(s1)CCCC2)N1CCN(S(=O)(=O)c2ccccc2C(F)(F)F)CC1	139*	0.8	-10	0	100	-11	116	108	102
Cc1nc(SCC2(C)CC2(Cl)Cl)n[nH]1 (stereo not given)	102	1.2	9	-4	102	6	.	.	.
Cc1ccc(CNC(=O)Cc2csc(Nc3nc(=S)[nH]c4ccccc34)n2)cc1	141*	1.3	.	5	96	-10	133*	104	97
Cc1cccc(NC(=O)C2CC3CCC2C3)c1C (stereo not given)	.	.	3	.	.	.	.	.	.
CC(C)(C)C1CCc2onc(C(=O)Nc3cnn(Cc4ccc(F)cc4)c3)c2C1 (stereo not given)	87	0.86	-15	-10	109	-10	.	.	.
O=c1cc(-c2ccccc2)[nH]n1-c1nc2ccccc2s1	138*	1.6	-10	-4	104	37	123	126*	118
Cc1cnc(C(=O)Nc2ccc(C)c(S(=O)(=O)N(C)C)c2)cn1	110	1.6	7	-9	108	-18	.	.	.
CC1CCN(C(=O)Cn2c(=O)n(CCc3ccccc3)c(=O)c3ccccc32)CC1	140*	0.4	.	13	88	17	138*	102	83
COC(=O)c1cccc(C(=O)Nc2cnc3ccccc3c2)n1	183*	0.87	.	-11	110	0	162*	112	122*
COC(=O)c1ccc(CNC(=O)CSC2=NCCS2)cc1	109	1.3	-31	6	94	14	.	.	.
Cc1nc2ccc(NC(=S)NC3CCCCC3)cc2nc1C	90	2.1	-1	-33	128	33	.	.	.
Nc1n[nH]c2ccccc12	136*	1.5	-7	1	98	-15	141*	101	97
CC(=O)Nc1ccc(S(=O)(=O)Nc2nc3ccccc3nc2Nc2ccc3ccccc3c2)cc1	152*	1.2	11	2	98	4	152*	117	113
CC(Sc1nnc(Nc2ccccc2)s1)C(=O)NC1CCCc2ccccc21 (stereo not given)	98	0.86	6	-24	123	-14	.	.	.
O=C(CS(=O)c1ccccc1[N+](=O)[O-])Oc1ccc(Br)cc1 (stereo not given)	105	1.2	10	20	81	10	.	.	.
Cc1c(CN2CCc3c([nH]c4ccccc34)C2CC(C)C)cnn1C (stereo not given)	139*	1.3	-17	10	89	3	143*	106	102
Clc1ccsc1-c1ccnc(-n2cccc2)n1	140*	1.1	-5	-7	105	22	160*	108	108
O=C(c1cccnc1)N1CCc2ccccc21	159*	0.92	-14	-1	101	8	140*	102	95
Cn1nc(-c2ccc(Cl)cc2)c2cc(C(=O)N3CCN(c4ccccc4)CC3)sc21	138*	0.74	.	8	93	10	143*	105	102
